The values below come from ChEMBL document CHEMBL1275292, “Design and synthesis of bioactive adamantanaminoalcohols and adamantanamines” (Eur J Med Chem, 2010).

Activity calls are given as the source filed them. No cut-off for these calls is given here.

The subject of series [1] is H3N2 subtype. Kind of series: Antiviral activity against Influenza A virus (A/Hong Kong/7/1987(H3N2)) infected in MDCK cells assessed as inhibition of virus-induced cytopathogenicity by MTS assay. The series is classed as functional, organism-based. The procedure, abridged: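 MDCK cells infected with influenza A/HK/7/87 (H3N2), whose M2 carries serine at position 31. Virus-induced cytopathic effect was read after multiple replication cycles at 72 h post infection by microscopic scoring and by a colorimetric formazan MTS cell-viability assay. EC50 is the concentration giving 50% inhibition of CPE by MTS. Compounds were tested as hydrochlorides, aminoalcohols as free bases. Values are mean ± SD with the number of independent determinations.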

The nature of series [2]: Cytotoxicity against MDCK cells by MTS assay. The series is classed as cell-based, Canis lupus familiaris. The following applies: dog. In general terms: Formazan colour is commonly taken as a measure of viable cells.
The test system of series [3] is Trypanosoma brucei. Kind of series: Antiparasitic activity against Trypanosoma brucei 427 bloodstream forms assessed as inhibition of parasite growth after 48 hrs. Type of series: functional, organism-based. The procedure, abridged: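 Bloodstream-form T. brucei strain 427 were grown at 37 °C and pH 7.4 in modified Iscove's medium, in 4 ml cultures for 48 h across a drug range of 0.1 to 25. Cell densities were counted by hemocytometer and growth was expressed as % of untreated controls. IC50 and IC90 were derived from these counts, as mean ± SD of three experiments.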

Series [4] can be described thus: Selectivity index, ratio of MCC for MDCK cells to EC50 for Influenza A virus (A/Hong Kong/7/1987(H3N2)). The following applies: dog, read-out: Selectivity Index. The series is classed as toxicity, cell-based.
Series [5] concerns Trypanosoma brucei. Kind of series: Antiparasitic activity against Trypanosoma brucei 427 bloodstream forms assessed as inhibition of parasite growth at 5 ug/mL after 48 hrs. The series is classed as functional. The following applies: Trypanosoma brucei, 427, 48 h; read-out: GI.
The test system of series [6] is H3N2 subtype. The experiment in a line: Antiviral activity against Influenza A virus (A/Hong Kong/7/1987(H3N2)) infected in MDCK cells assessed as inhibition of virus-induced cytopathogenicity at 500 uM by MTS assay. Type of series: functional, organism-based. On the technique in general: Damage to the host cells serves as the signal in cytopathic effect assays.
[7] abbreviates: Trypanosoma brucei, 427, 48 h, read-out: IC50.

As to `CC(N)C12CC3CC(CC(C3)C1)C2` (centres undefined) [RIMANTADINE], the concentration giving a half-maximal response (EC50) with H3N2 subtype [1] is no more than 0.362 µM. For the same compound, the MCC in series [2] is greater than 100 µM. In addition, in the series with Trypanosoma brucei [3] (Trypanosoma brucei, 427, 48 h), the IC90 turned out to be 14 µM. Also, the selectivity ratio in series [4] was greater than 276.
As for `NC1CC2CC3CC(C2)C1C3` (centres undefined), in the series on H3N2 subtype [1], the EC50 was determined as 1.5 µM. Besides, the inhibition of growth at 5 µg/mL with Trypanosoma brucei [5] came out at 30%. The compound also came in with an MCC in series [2] of 107 µM. For the same compound, in the series on Trypanosoma brucei [3], the IC50 result is on record as “Not Active”. Moreover, in series [4], the selectivity ratio worked out at 69.
As for `NC12CC3CC(CC(C3)C1)C2` [AMANTADINE], in the series with H3N2 subtype [1], the EC50 is 2 µM. In addition, the MCC in series [2] is greater than 100 µM. In addition, in series [4], the selectivity ratio was greater than 51.
Regarding `NC1(CO)C2CC3CC(C2)CC1C3` (centres undefined), the EC50 in the series with H3N2 subtype [1] came out at 1.46 µM. In series [2], the MCC was greater than 459 µM. Further, the IC90 in the series on Trypanosoma brucei [3] (Trypanosoma brucei, 427, 48 h) amounted to 18.2 µM. Further, the IC50 with Trypanosoma brucei [3] (setting [7]) was 9.4 µM. In series [4], the selectivity ratio is greater than 314.
As to `CNC(CN)C12CC3CC(CC(C3)C1)C2` (centres undefined), the inhibition result in the series on H3N2 subtype [6] is “inactive”. In series [2], this compound gave an MCC of 404 µM. Besides, the IC90 with Trypanosoma brucei [3] (Trypanosoma brucei, 427, 48 h) stood at 7.8 µM. In addition, the IC50 in the series on Trypanosoma brucei [3] (setting [7]) came out at 5.2 µM.
In the case of `OC1(C2CCCCN2)C2CC3CC(C2)CC1C3` (centres undefined), the inhibition entry with H3N2 subtype [6] was “inactive”. In addition, the inhibition of growth at 5 µg/mL in the series with Trypanosoma brucei [5] was found to be 30%. Also, in series [2], the MCC turned out to be 208 µM. Besides, the IC50 entry in the series with Trypanosoma brucei [3] is “Not Active”.
As to `NC(=O)c1ncn([C@@H]2O[C@H](CO)[C@@H](O)[C@H]2O)n1` [RIBAVIRIN], the EC50 in the series on H3N2 subtype [1] turned out to be 8.7 µM.
Consider `NCC1(O)C2CC3CC(C2)CC1C3` (centres undefined), for which the inhibition entry in the series on H3N2 subtype [6] was “inactive”. The inhibition of growth at 5 µg/mL with Trypanosoma brucei [5] worked out at 30%. For the same compound, the IC50 result in the series on Trypanosoma brucei [3] is “Not Active”.
Regarding `CN(C)CCC[C@]1(O)CC2CC3CC(C2)C1C3` (some centres undefined), the inhibition result in the series with H3N2 subtype [6] is “inactive”. This compound registered an MCC in series [2] greater than 250 µM. The IC90 with Trypanosoma brucei [3] (Trypanosoma brucei, 427, 48 h) amounted to 1.7 µM. Moreover, in the series with Trypanosoma brucei [3] (setting [7]), the IC50 was 0.84 µM.
Consider `NCCC12CC3CC(CC(C3)C1O)C2` (centres undefined), for which, in the series with H3N2 subtype [1], the EC50 is 8.6 µM. For the same compound, the inhibition of growth at 5 µg/mL in the series with Trypanosoma brucei [5] worked out at 30%. The MCC in series [2] was 512 µM. For the same compound, the 50% inhibitory concentration (IC50) entry in the series with Trypanosoma brucei [3] is “Not Active”. The selectivity ratio in series [4] amounted to 60.
As for `CN(C)CCCC12CC3CC(CC(C3)C1O)C2` (centres undefined), the inhibition entry in the series on H3N2 subtype [6] is “inactive”. This compound displayed an MCC in series [2] greater than 250 µM. In addition, the IC90 in the series with Trypanosoma brucei [3] (Trypanosoma brucei, 427, 48 h) was 1.8 µM. In addition, the IC50 in the series with Trypanosoma brucei [3] (setting [7]) stood at 0.84 µM.
Take `NC1C2CC3CC(C2)CC1(c1ccccc1)C3` (centres undefined): the inhibition result in the series on H3N2 subtype [6] was “inactive”. This compound also had an MCC in series [2] of 218 µM. The IC90 in the series with Trypanosoma brucei [3] (Trypanosoma brucei, 427, 48 h) was greater than 20 µM. For the same compound, the IC50 in the series on Trypanosoma brucei [3] (setting [7]) turned out to be 11.1 µM.
Turning to `NCCC1(O)C2CC3CC(C2)CC1C3` (centres undefined), the EC50 in the series with H3N2 subtype [1] was 6.24 µM. The inhibition of growth at 5 µg/mL in the series with Trypanosoma brucei [5] is 30%. In addition, in series [2], the MCC was 17 µM. Also, the IC50 entry with Trypanosoma brucei [3] is given as “Not Active”. For the same compound, the selectivity ratio in series [4] came out at 3.
The like results for `NCCC1(O)CC2CC3CC(C2)C1C3` (centres undefined) were, in that order, 7.68 µM, 30%, 512 µM, “Not Active” and 67.
Consider `CN(C)CCCC12CC3CC(CC(C3)C1N)C2` (centres undefined), for which the inhibition result in the series on H3N2 subtype [6] is “inactive”. In addition, the inhibition of growth at 5 µg/mL with Trypanosoma brucei [5] was determined as 30%. In series [2], the MCC was greater than 200 µM. Moreover, in the series on Trypanosoma brucei [3], the IC50 result was “Not Active”.
On to `NCC1(CO)C2CC3CC(C2)CC1C3` (centres undefined), for which, in the series on H3N2 subtype [1], the concentration for a half-maximal effect (EC50) stood at 0.34 µM. Further, the inhibition of growth at 5 µg/mL with Trypanosoma brucei [5] is 30%. Besides, the MCC in series [2] is 87 µM. Besides, in the series on Trypanosoma brucei [3], the IC50 result is “Not Active”. Besides, the selectivity ratio in series [4] was 256.
Consider `CNC1(c2ccccn2)C2CC3CC(C2)CC1C3` (centres undefined), for which, in the series with H3N2 subtype [6], the inhibition result was “inactive”. Besides, the MCC in series [2] came to 264 µM. Further, in the series with Trypanosoma brucei [3] (Trypanosoma brucei, 427, 48 h), the IC90 is greater than 25 µM. In the series on Trypanosoma brucei [3] (setting [7]), the IC50 is 24.6 µM.

What is called EC50 is the midpoint of the concentration-response curve. As a reminder, the IC90 is the concentration needed for an effect of 90%. As usually defined, the IC50 is the concentration that inhibits the measured activity by half.
